Target: Metabotropic glutamate receptor 5 (Rattus norvegicus) (UniProt P31424)
Assay: mGlu5 glutamate response modulation check – cell-based, rat, calcium flux, Fluo-4, selectivity assay for mGlu4 lead optimization, profiling panel (AID 623890)
Settings: rat mGlu5 cells, Fluo-4 calcium flux, glutamate CRC shift, at 10 µM
Outline: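 System: rat mGlu5-expressing cells. Medium: HEPES- and probenecid-buffered HBSS, pH 7.3. Signal: Fluo-4 calcium fluorescence, excitation 470 nm, emission 540 nm. Incubation: ~2.5 min compound pre-incubation, ~3 min post-agonist read. Read-out: peak post-agonist fluorescence rise, normalized to baseline and pre-agonist point, four-parameter logistic fit. Doses: single compound dose, 10 µM final.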

Sequence of Metabotropic glutamate receptor 5 (Rattus norvegicus) (P31424 whole entry, looked up): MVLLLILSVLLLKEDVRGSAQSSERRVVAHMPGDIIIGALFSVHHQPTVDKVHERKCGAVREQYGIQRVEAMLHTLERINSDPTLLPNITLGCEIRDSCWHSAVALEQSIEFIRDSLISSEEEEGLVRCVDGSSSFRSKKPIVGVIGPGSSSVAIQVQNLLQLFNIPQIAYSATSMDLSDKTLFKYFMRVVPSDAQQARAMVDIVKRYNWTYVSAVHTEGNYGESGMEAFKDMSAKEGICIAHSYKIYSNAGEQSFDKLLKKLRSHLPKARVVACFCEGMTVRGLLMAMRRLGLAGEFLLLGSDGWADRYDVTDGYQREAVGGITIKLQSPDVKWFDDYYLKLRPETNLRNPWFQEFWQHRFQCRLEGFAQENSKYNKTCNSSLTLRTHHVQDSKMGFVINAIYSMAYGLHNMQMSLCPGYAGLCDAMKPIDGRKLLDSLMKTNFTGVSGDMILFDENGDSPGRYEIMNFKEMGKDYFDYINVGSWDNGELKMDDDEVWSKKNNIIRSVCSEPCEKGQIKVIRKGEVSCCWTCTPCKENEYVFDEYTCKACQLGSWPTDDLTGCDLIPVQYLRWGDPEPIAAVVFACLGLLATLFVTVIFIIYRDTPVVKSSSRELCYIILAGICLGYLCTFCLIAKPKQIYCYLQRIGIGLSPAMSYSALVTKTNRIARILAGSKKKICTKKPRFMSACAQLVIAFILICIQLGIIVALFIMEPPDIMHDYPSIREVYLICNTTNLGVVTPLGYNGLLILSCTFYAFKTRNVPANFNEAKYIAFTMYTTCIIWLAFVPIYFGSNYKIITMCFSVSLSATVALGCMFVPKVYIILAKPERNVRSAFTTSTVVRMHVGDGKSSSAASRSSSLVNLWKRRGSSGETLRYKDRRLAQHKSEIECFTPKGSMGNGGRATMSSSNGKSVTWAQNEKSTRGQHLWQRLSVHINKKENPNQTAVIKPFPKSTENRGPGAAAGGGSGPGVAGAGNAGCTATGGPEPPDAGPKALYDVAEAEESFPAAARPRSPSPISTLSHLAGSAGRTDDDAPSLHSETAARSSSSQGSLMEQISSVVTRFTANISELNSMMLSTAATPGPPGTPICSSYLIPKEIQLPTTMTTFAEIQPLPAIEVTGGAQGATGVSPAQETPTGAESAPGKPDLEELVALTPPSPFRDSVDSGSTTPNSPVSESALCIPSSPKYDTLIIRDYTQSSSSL

## O=C(Nc1cccc(Cl)c1)c1ccccn1
  fold shift of glutamate EC50: 0.304
Measured here: glutamate max response with compound
  max response: 74%

Reference: PubChem BioAssay AID623890 (Vanderbilt Specialized Chemistry Center, 2012)
